Data reported in PMC11757046 (Journal of medicinal chemistry, 2025).

What was measured:
Type in all cases: cell-based, human
SH-SY5Y cells [1] = assay: Detoxification of external aldehyde Ia; details: then 20 μM Ia 24 h, relative to Ia only; for fold increase in cell viability against Ia: 1 mM detox agent 3 h
Method in brief: (§1)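 SH-SY5Y cells grown in DMEM/F12 with 10% FBS and seeded in 96-well plates for ~48 h at 37 °C, 5% CO2. They were pretreated with the test compound in fresh medium, washed twice, then exposed to the aldehyde in medium at 37 °C. Viability was read by SRB at 510 and 565 nm, background-subtracted. Fold change is % viable over aldehyde-only wells. Mean ± SD, n = 6, one-way ANOVA.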

SH-SY5Y cells [2] = assay: Detoxification of external aldehyde IIa; details: IIa 150 μM; relative to IIa only
Method in brief: as §1

SH-SY5Y cells [3] = assay: Protection of MPP+-inhibited cells; details: then 1 mM MPP+ 24 h, relative to MPP+ only
SH-SY5Y cells [4] = assay: Intracellular reactive oxygen species assay; details: for intracellular ROS level relative to untreated control: MPP+-inhibited cells, DCFDA fluorometric assay
SH-SY5Y cells [5] = assay: NAD+/NADH ratio assay; details: MPP+-inhibited cells; negative control 68%
SH-SY5Y cells [6] = assay: JC-10 mitochondrial membrane potential assay; details: MPP+-inhibited cells
[7] = Protection of MPP+-inhibited cells; details: human
SH-SY5Y cells [8] = assay: Aldehyde quantification assay in MPP+-treated cells

Compound | fold improvement in cell viability against IIa (SH-SY5Y cells [2]) | fold increase in cell viability against MPP+ (SH-SY5Y cells [3]; 50 μM detox agent 3 h) [fold] | intracellular ROS level relative to untreated control (SH-SY5Y cells [4]) [×] | intracellular NAD+ content (NAD+ %) (SH-SY5Y cells [5]) | MMP, red/green fluorescence ratio (JC-10) (SH-SY5Y cells [6]) | fold increase in cell viability against Ia (SH-SY5Y cells [1]) | fold increase in cell viability against MPP+ (SH-SY5Y cells [3]; 1 mM detox agent 3 h) [fold] | further results
CC(C)(O)c1nc2ccc(Cl)cc2cc1N [Rep, reproxalap] | none of the conventional detox agents | 1.3 | 5.1 | 41% | 0.4 |  |  | change in cell viability against Ia (SH-SY5Y cells [1]; 50 μM detox agent 3 h): negligible change
C[n+]1ccc(-c2ccccc2)cc1.[I-] [MPP^+, 1-methyl-4-phenylpyridinium iodide] |  |  | 9.1 | 27% | 0.2 |  |  | viability at 24 h, 1 mM [7]: 54%; aldehyde concentration relative to untreated cells (SH-SY5Y cells [8]): about 44 ×; aldehyde concentration in cells (SH-SY5Y cells [8]; Ir2mito used with HCOONa): 89 nmol/10^6 cells
O=C1O[C@H]([C@@H](O)CO)C(O)=C1O [Asc, sodium ascorbate] | none of the conventional detox agents |  |  |  |  | negligible change | 1.1 | 
NCCC(=O)N[C@@H](Cc1cnc[nH]1)C(=O)O [Car, carnosine] | none of the conventional detox agents |  | 7.5 | negligible effect |  | 1.3 fold | 1.2 | 
CCCCCC(O)C=CC=O (centres unmarked) [Ia, 4-hydroxynon-2-enal] |  |  |  |  |  |  |  | ROS levels after treatment with the aldehyde (SH-SY5Y cells [4]; SH-SY5Y cells treated with Ia): significantly increased ROS levels
N[C@@H](Cc1ccc(O)c(O)c1)C(=O)O [L-Dopa, levodopa] | none of the conventional detox agents | 1.2 |  |  |  |  |  | 
